In the library only some 2.7% were active in any assay of this set; here they are far more common.
PfM18AAP inh: blocks P. falciparum M18 aspartyl aminopeptidase | inhibition, % at 7.35 µM | AID 1822 | 290,000 compounds, 1.2% hits | recombinant PfM18AAP, H-Glu-NHMec fluorogenic cleavage;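 active = inhibition above the campaign mean inhibition over all tested compounds plus 3 SD, cut at about 28% in these data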;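 note: 0% = plate median of test compound wells and 100% = 2 mM ZnCl2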
IMP-1 inh: blocks Pseudomonas aeruginosa IMP-1 metallo-beta-lactamase. inhibition, % at 5.6 µM. purified IMP-1, nitrocefin hydrolysis, epi-absorbance fluorescence. AID 1556. 290,000 compounds, 0.45% hits;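 active = inhibition above the mean plus 3 SD of all compounds in the same screening run, cut at about 4.5% in these data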;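 note: 0% = IMP-1 with DMSO and 100% = DMSO wells lacking enzyme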
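assay system = purified recombinant IMP-1 metallo-beta-lactamase enzyme | schedule = 15 min preincubation plus 25 min reaction at 25 °C | signal = Epi-absorbance fluorescence, 480 nm excitation, 530 nm emission | read-out basis = percent inhibition from optical density relative to buffer-blank wells | controls = IMP-1 with DMSO as 0%, enzyme-free DMSO as 100%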
VIM-2 inhibitor: inhibitors of Pseudomonas aeruginosa VIM-2 metallo-beta-lactamase. purified VIM-2, nitrocefin hydrolysis, epi-absorbance fluorescence. inhibition, % at 5.6 µM. 290,000 compounds, 0.89% hits;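 active = inhibition above the mean of all tested compounds plus 3 SD, cutoff set per screening run, cut at about 7.5% in these data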;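 note: red hydrolysis product quenches plate fluorescence so inhibitors raise well fluorescence; 0% = enzyme with DMSO and 100% = DMSO without enzyme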
Fh CTSL1 inh: counter-screen for PFM18AAP inhibitors: inhibitors of F. hepatica cathepsin L1 | recombinant F. hepatica cathepsin L1, Z-Leu-Arg-MCA fluorescence | inhibition, % at 5.96 µM | 300,000 compounds, 0.49% hits;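 active = inhibition above the mean of all tested compounds plus 3 SD, set per screening campaign, cut at about 17% in these data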;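 note: 0% = plate median of test compound wells and 100% = 1 µM Z-Phe-Ala-diazomethylketone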
Starred values were filed as active, the others as inactive; nt = no result given.

SMILES	PfM18AAP inh	IMP-1 inh	VIM-2 inhibitor	Fh CTSL1 inh
CC1CCN(C(=O)c2cc(F)c(F)cc2Cl)CC1	-3	-3	-2	-5
O=C(O)CCNS(=O)(=O)c1ccc2ccccc2c1	-11	-1	1	1
CCCC(=O)Nc1c(-c2cccc(OC)c2)c(=O)c2ccccc2n1C	2	-4	-3	5
CC1CCN(S(=O)(=O)c2cc3c4c(c2)C(C)C(=O)N4CCC3)CC1 (stereo not given)	-2	-2	-4	4
O=C(Nc1ccncc1)C1COc2ccccc2O1 (stereo not given)	6	-3	-3	-4
Cc1cc([N+](=O)[O-])c2c(c1C)C1C=CCC1C(c1ccccn1)N2 (stereo not given)	21	5.9*	1	2
CCC(C)(C)n1nnnc1CN1CCc2ccccc21	-6	-2	0	0
COc1ccc(CCNC(=O)c2cc3c(=O)n4cccc(C)c4nc3n(CCCN3CCOCC3)c2=N)cc1	8	-3	7.8*	4
O=C(O)c1cccc(N2C(=O)c3cccc(Oc4ccc(Cl)cc4)c3C2=O)c1	2	20*	5	-1
Cn1c(=O)c([N+](=O)[O-])c(NCCCn2ccnc2)c2ccccc21	2	-2	7.9*	3
COc1cc(OC)cc(C(=O)NCC2CCCN(C(=O)c3oc(C)cc3C)C2)c1 (stereo not given)	5	-2	-2	-1
CC(=O)Oc1ccc(C(=O)Nc2cccc3c2CCCC3)cc1	-7	-3	-1	-7
O=C(CSc1nncc(=O)[nH]1)NC1CCCCC1	0	-1	-3	1
Cc1ccc(N(CC(=O)N/N=C/c2cccc(Br)c2)S(C)(=O)=O)cc1	0	-4	-2	4
Oc1ccc(N2CCN(C(c3ccncc3)c3nnnn3C3CCCC3)CC2)cc1 (stereo not given)	37*	-2	-1	-3
COc1cccc(CNC(=O)Cc2ccc(-c3ccccc3)cc2)c1	7	19*	-1	-1
Cc1ccc2cc(CN(CCCN(C)C)C(=O)NCc3ccccc3)c(=O)[nH]c2c1C	1	-1	7.8*	5
CCN(C(=O)c1cc2c(=O)n3cccc(C)c3nc2s1)C1CCCCC1	6	-2	9.0*	0
COCCNC(=O)c1cccc(OC2CCN(Cc3ccccc3C)CC2)c1	-4	-2	-2	3
Cc1ccc(C(c2sc3ncnn3c2O)N2CC(C)CC(C)C2)cc1 (stereo not given)	30*	0	1	2
CCc1cc(C(=O)N2CCN(c3ccccc3OC)CC2)sc1C	9	-6	0	0
O=C(NC1CCCCC1)c1cc([N+](=O)[O-])ccc1N1CCCC1	5	-5	-3	34*
Cc1cccc(N2CCN(C(=O)c3ccc4c(c3)CCN4S(C)(=O)=O)CC2)c1C	1	1	0	1
CCOC(=O)c1cc2c(s1)-c1c(C)cccc1OC2	-1	-2	-1	18*
CC(/C=N/NC(=O)c1cc(-c2cccn2C)n[nH]1)=C\c1ccccc1	10	-4	-4	0
SMILES	PfM18AAP inh	IMP-1 inh	VIM-2 inhibitor	Fh CTSL1 inh
O=C(NCc1ccco1)C(Cc1ccccc1)N1C(=O)C2C3C=CC(C3)C2C1=O (stereo not given)	-4	-2	-1	20*
CCCCc1ccc(S(=O)(=O)NCCCN2CCCC2=O)cc1	3	-1	0	0
O=C(c1cnn2ccccc12)N(Cc1ccco1)C1CCCC1	1	0	-2	47*
O=C(CCl)Nc1cccc(S(=O)(=O)N2CCCCCC2)c1	4	1	2	78*
O=C(NNC(=O)C1CCN(S(=O)(=O)c2c(Cl)cccc2Cl)CC1)c1ccccc1O	nt	nt	nt	-2
CS(=O)(=O)Nc1ccc(-c2ccc(/C=C3\SC(N)=NC3=O)o2)cc1	20	0	8.8*	5
O=C(Cn1cnnn1)NCc1ccccc1	-13	1	2	0
COc1c(-c2ccc(O)cc2)oc2cc(O)cc(O)c2c1=O	nt	nt	nt	-2
CC(=O)C1=C(O)C(=O)N(CC#N)C1c1cccs1 (stereo not given)	6	6.2*	-2	-5
O=S(=O)(NC12CC3CC(CC(C3)C1)C2)c1ccc(F)cc1	2	0	-2	-1
Cc1cc2c3ccccc3ncn2n1	-11	-3	2	-7
O=S(=O)(Nc1cccc2c1CCCC2)c1ccc(Cl)cc1	0	-3	6	0
COc1cc(/C=N/NC(=O)c2cccnc2)ccc1OCC(=O)N1CCOCC1	-1	-3	-2	3
NC(=S)N/N=C\c1ccccc1OCc1ccccc1	-1	-1	-2	12
CCc1cc(=O)oc2c3c(cc(OCC(=O)NCCCCCC(=O)O)c12)OC(C)(C)CC3	-9	-1	0	3
CC(=O)c1ccc(N2CCN(CC(=O)NCc3ccccc3)CC2)cc1	-2	6.5*	1	1
CC(C(=O)Nc1ccc2c(c1)OCCO2)N1Cc2ccccc2C1=O (stereo not given)	-13	1	-1	0
CCO[C@H]1OC(C(N)=O)=C[C@@H](C(C)(C)C)[C@@H]1CCCO	nt	nt	nt	1
COc1cccc(C(=O)Nn2cnnc2)c1	30*	-4	-4	1
CCOc1cc(NC(=O)CCl)c(OCC)cc1NC(=O)CCl	3	-4	-1	88*
Cc1cc(C(F)(F)F)c2c(=O)[nH]c(=O)n(Cc3ccccc3)c2n1	-1	7.3*	3	-1
O=C(O)C(Cc1c[nH]c2ccccc12)NS(=O)(=O)c1ccccc1 (stereo not given)	1	-1	-3	-1
CC(C)(C)OC(=O)N/N=C/c1ccc(N2CCOCC2)s1	7	1	-1	-5
COc1cc(S(=O)(=O)NC(Cc2c[nH]c3ccccc23)C(=O)O)ccc1NC(C)=O (stereo not given)	-7	5.9*	-1	1
CCOC(=O)c1cnc(-n2nc(C)cc2C)nc1Nc1ccc(C)cc1	0	-3	1	nt
SMILES	PfM18AAP inh	IMP-1 inh	VIM-2 inhibitor	Fh CTSL1 inh
COCCNc1nc2c(-c3cccc(C(F)(F)F)c3)nnn2c2ccccc12	1	-3	-3	-1
COc1cc(/C=N/NC(N)=S)ccc1OCC(=O)N1CCOCC1	7	-5	-5	18*
CC(c1n[nH]c(=S)n1-c1ccc(Cl)cc1)N(C)C (stereo not given)	26	-3	3	-3
COC(=O)c1c(NC(=O)c2ccc([N+](=O)[O-])o2)sc2c1CCN(C(C)C)C2	8	-1	4	26*
COc1ccc(NC(=O)CN(c2ccccc2F)S(=O)(=O)c2ccc(C)cc2)c(OC)c1	2	-4	-4	4
O=C(Nc1cccc([N+](=O)[O-])c1)c1cccc(C(=O)Nc2cccc([N+](=O)[O-])c2)c1	1	8.7*	-1	-1
CCn1cc(S(=O)(=O)c2ccc(C)cc2)c(=O)c2cc(F)c(N3CCN(C)CC3)cc21	-6	0	7.9*	2
Cc1cc(=O)oc2cc(OC(C)C(=O)NC3CCN(Cc4ccccc4)CC3)ccc12 (stereo not given)	1	-2	0	2

Screening data (PubChem)
